GalR3 antag = GalR3 antagonists in HEK293 cells, primary screen, cell-based, fluorescence readout | Galanin receptor type 3 (Homo sapiens), O60755 | HEK293 GalR3-CNG cAMP membrane potential fluorescence; galR3 body fused to GalR1 C-terminus | inhibition, % at 3 µM | 360,000 tested, 0.44% active;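 active means inhibition above the screen-wide average plus 3 SD, cut at about 13% in these data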;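 further: forskolin and galanin both at EC90 stimulate the cells; cAMP rise reported by CNG channel membrane potential dye signal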
Target sequence (O60755 1-299 limits assumed): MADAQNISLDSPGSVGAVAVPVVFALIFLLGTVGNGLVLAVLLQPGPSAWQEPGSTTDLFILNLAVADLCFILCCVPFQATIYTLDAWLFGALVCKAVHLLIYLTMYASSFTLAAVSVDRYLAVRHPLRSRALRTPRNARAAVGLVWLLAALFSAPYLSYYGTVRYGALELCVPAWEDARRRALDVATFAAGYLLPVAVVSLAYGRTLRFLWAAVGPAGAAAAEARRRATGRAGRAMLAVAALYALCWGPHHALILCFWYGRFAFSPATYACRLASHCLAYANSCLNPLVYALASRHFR
MsrA inhibitor = bovine MsrA enzyme inhibitors, primary screen, biochemical, absorbance, HTS; inhibition, % at 15.5 µM; purified bovine MsrA, absorbance read-out; 360,000 tested, 0.75% active
NadD block = inhibitors of S. aureus NadD, primary screen, biochemical, colorimetric, uHTS; Nicotinate-nucleotide adenylyltransferase NadD (Staphylococcus aureus N315); purified NadD enzyme, colorimetric absorbance read-out; inhibition, % at 20 µM; 360,000 tested, 0.78% active; AID 602399, 2012; in the data active means inhibition above about 26%
NR2E3 ag-1 = inhibitors of NR2E3-RetCOR corepressor binding, primary screen, NR2E3 agonist project, biochemical, TR-FRET, GST-NR2E3, biotin-RetCOR; Photoreceptor-specific nuclear receptor (Homo sapiens), Q9Y5X4; 1536-well; inhibition of corepressor binding, % at 4.78 µM; 320,000 tested, 0.12% active; AID 2300, 2010;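 active means percent inhibition above the cutoff of mean plus 3 SD of all tested compounds, set per screening campaign, cut at about 20% in these data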
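Format: 1536-well format; test system: GST-NR2E3 and biotin-RetCOR proteins; read-out basis: percent inhibition of TR-FRET ratio; timing: 5 h incubation at 4 °C; detection: time-resolved FRET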
MsrA act = bovine MsrA enzyme activators, primary screen, biochemical, absorbance, HTS. Methionine sulfoxide reductase A (Bos taurus). purified bovine MsrA, absorbance read-out. activation, % at 10.6 µM. 360,000 tested, 0.3% active; in the data active means activation above about 7.5%
NR2E3 ag-2 = NR2E3 agonists in two-hybrid cells, primary screen, cell-based, luminescence, CHO-S, Gal4-NCOR/VP16-NR2E3; AID 602229, 2012; inhibition of corepressor binding, % at 3.98 µM; luciferase; Photoreceptor-specific nuclear receptor (Homo sapiens), Q9Y5X4; 360,000 tested, 0.35% active;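 active means inhibition above the mean of all tested compounds plus 3 SD, cut at about 70% in these data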;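 further: higher means lower luciferase signal from less NR2E3 corepressor binding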
MsrA conf = bovine MsrA inhibitors, retest, confirmation, biochemical, absorbance, HTS | purified bovine MsrA, absorbance read-out | inhibition, % at 15.5 µM | shares compounds with MsrA inhibitor | 2,300 tested, 41% active | AID 651822, 2012;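 further: coupled to thioredoxin reductase with NADPH and selenocystamine and DMSO as substrate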
A number is an active result; – = inactive; · = no result shown. Rows were chosen to be rich in hits. Some 2.5% of all compounds tested hit in one or more screens of this group. Unless noted, no stated cut-off is given here; in the data, active means inhibition above about 4.5%; inactive means the rest.

SMILES | GalR3 antag | MsrA inhibitor | NadD block | NR2E3 ag-1 | MsrA act | NR2E3 ag-2 | MsrA conf
O=C1NC(=O)/C(=C/c2ccco2)N1 | – | 7.9 | – | – | – | – | 6.2
C/C(=N\Nc1ccc(C#N)cc1[N+](=O)[O-])c1ccc(O)cc1 | – | 16.4 | – | – | – | – | 16.8
CCC(C)NC(=O)CSc1nc2c(sc(=S)n2-c2cc(Cl)ccc2OC)c(=O)[nH]1 (stereo not given) | – | – | – | – | – | – | ·
CN(C)S(=O)(=O)c1cc(NC(=O)CN2CCCc3ccccc32)ccc1Cl | – | – | – | – | – | – | ·
CN(C)/C=C1\N=C(c2cccs2)OC1=O | – | 7.7 | – | – | – | – | 5.5
O=C(CC1S/C(=N/N=C/c2ccco2)NC1=O)Nc1ccccc1 (stereo not given) | – | 5.3 | – | – | – | – | 5.3
CN(CC(=O)Nc1ccc(F)c(F)c1F)C(=O)CCN1C(=O)C2CC=CCC2C1=O (stereo not given) | – | – | – | · | – | – | ·
COc1ccc(-c2oc(=O)c3cc(OC)c(OC)cc3c2-c2ccc3c(c2)OCO3)cc1 | – | – | – | · | – | – | ·
O=C(O)c1ccc2c(c1)N(Cc1ccccc1F)C(=O)c1ccccc1S2=O (stereo not given) | – | – | – | – | – | – | ·
COc1ccc(CNC(=O)c2cccc(NC3=NC4CS(=O)(=O)CC4S3)c2)cc1 (stereo not given) | · | – | – | – | – | – | ·
CCCN1CNc2c(c(=O)[nH]c(=S)n2-c2ccccc2Cl)C1 | – | – | – | – | – | – | ·
Cc1ccc(COc2ccc(/C=N/NC(=O)c3ccc(CN4CCOCC4)cc3)cc2)cc1 | – | – | – | – | – | – | ·
COc1ccc(Cc2c(C(C)(C)C)nc3ccc(C)cn23)c(C)c1 | – | – | – | · | – | – | ·
O=C(N/N=C/c1ccco1)C1COc2ccccc2O1 (stereo not given) | – | – | – | – | – | – | ·
Cc1ccc(S(=O)(=O)NCc2ccccc2)cc1C(=O)NC(C)c1ccc(S(N)(=O)=O)cc1 (stereo not given) | – | – | – | · | – | – | ·
O=C(O)c1ccc(/C=N/Nc2ccc(F)cc2F)cc1 | – | 5.6 | – | – | – | – | –
O=[N+]([O-])c1ccccc1NC(=S)N/N=C/c1ccc(O)c(O)c1 | – | 5.9 | – | – | – | – | 7.3
c1csc(C2CCCN2c2nc3nonc3nc2NC2CC2)n1 (stereo not given) | – | 5.7 | – | – | – | – | –
CCOc1ccccc1NC(=S)N1CCN(c2ccccc2)CC1 | – | – | – | – | – | – | ·
COCCOC(=O)C1=C(C)NC2(O)c3ccccc3C(=O)C12O (stereo not given) | – | – | – | – | – | – | ·
CN1/C(=C/C(=O)C2CC2)C(C)(C)c2ccccc21 | – | 5.8 | – | – | – | – | 5.1
COc1cc2c(C#N)c(N3CCCCC3)nc(N)c2c(N)n1 | – | – | – | – | – | – | ·
Cc1csc2c(N3CCN(C(=O)NC(C)(C)C)CC3)ncnc12 | – | – | – | – | – | – | ·
CN1c2ccsc2C(O)=C(C(=S)Nc2ccc(F)c(Cl)c2)S1(=O)=O | – | 6.5 | – | – | – | – | 5.1
CC(=O)N1CC(C)Sc2ccc(S(=O)(=O)NCCc3ccccc3)cc21 (stereo not given) | – | – | – | – | – | – | ·
SMILES | GalR3 antag | MsrA inhibitor | NadD block | NR2E3 ag-1 | MsrA act | NR2E3 ag-2 | MsrA conf
Cn1cc(C(=O)N/N=C/c2cccs2)c2ccccc21 | – | 5.2 | – | – | – | – | 5.2
Cn1cc(/C=C2\SC(=O)NC2=S)c2ccccc21 | – | 22.1 | – | – | – | – | 7.0
Cc1ccc(C)c(Nc2c([N+](=O)[O-])cc(C(=O)N3CC(=O)Nc4ccccc43)cc2[N+](=O)[O-])c1 | – | 12.0 | – | – | – | – | 9.9
CCN1C(=O)/C(=C\c2nc3ccccc3c(=O)n2CC)c2ccccc21 | – | 4.7 | – | – | – | – | –
O=C(Nc1nc2c(s1)CCCC2=O)c1cnccn1 | – | 4.7 | – | – | – | – | –
COc1cc(/C=N/NC(N)=O)cc([N+](=O)[O-])c1O | – | 4.7 | – | – | – | – | –
